The record followed here is ChEMBL document CHEMBL3779809, “Bioactive Enmein-Type ent-Kaurane Diterpenoids from Isodon phyllostachys” (J Nat Prod, 2016).

Assay [1] can be described thus: Cytotoxicity against human HL60 cells assessed as cell viability after 48 hrs by MTS assay. It counts as functional, cell-based. As to conditions: HL-60, 48 h. In a few lines: (§1)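 Cells grown in RPMI-1640 or DMEM with 10% FBS at 37 °C, 5% CO2. Seeded, incubated 12 h, then exposed to a range of concentrations in triplicate for 48 h. Viability read by MTS reduction to formazan. IC50 calculated by Reed and Muench method; cis-platin positive control.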

Assay [2] is described as follows: Cytotoxicity against human SMMC7721 cells assessed as cell viability after 48 hrs by MTS assay. As to conditions: SMMC-7721, 48 h. It counts as functional, cell-based. In short, it runs like this:
as §1
For orientation: Tetrazolium dyes change colour on reduction, which living cells bring about.

For assay [3], the system named is A549. The assay is described as follows: Cytotoxicity against human A549 cells assessed as cell viability after 48 hrs by MTS assay. It counts as functional, cell-based. As to conditions: A549, 48 h. In a few lines: as §1
For assay [4], the system named is MCF7. Nature of the assay: Cytotoxicity against human MCF7 cells assessed as cell viability after 48 hrs by MTS assay. It counts as functional, cell-based. As to conditions: MCF7, 48 h. In short, it runs like this: as §1
For assay [5], the system named is SW480. The assay is described as follows: Cytotoxicity against human SW480 cells assessed as cell viability after 48 hrs by MTS assay. As to conditions: SW480, 48 h. In kind it is functional, cell-based. In a few lines:
as §1

A short description of assay [6]: (§2) Cytotoxicity against human HL60 cells assessed growth inhibition at 40 uM after 48 hrs by MTS assay relative to control. Particulars: HL-60, 48 h, read-out: GI. In kind it is functional. In a few lines: (§3)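 Cultured in RPMI-1640 or DMEM with 10% FBS at 37 °C under 5% CO2. Cells seeded, given 12 h at 37 °C, then treated with compound at 40 μM for 48 h. Growth inhibition measured by MTS assay (formazan colorimetry).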

Assay [7] can be described thus: (§4) Cytotoxicity against human SMMC7721 cells assessed growth inhibition at 40 uM after 48 hrs by MTS assay relative to control. It counts as functional. As to conditions: SMMC-7721, 48 h, read-out: GI. In short, it runs like this:
as §3

For assay [8], the system named is A549. Nature of the assay: Cytotoxicity against human A549 cells assessed growth inhibition at 40 uM after 48 hrs by MTS assay relative to control. In kind it is functional. As to conditions: for inhibition of growth at 40 µM: A549, 48 h, read-out: GI. In a few lines:
as §3

Assay [9] deals with RAW264.7. The assay is described as follows: Inhibition of LPS-induced NO production in mouse RAW264.7 cells at 25 uM preincubated with compound followed by LPS challenge measured after 18 hrs by Griess method. It counts as functional, cell-based. In short, it runs like this:
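RAW264.7 macrophages seeded at 2 × 10^5 cells/well and treated with serial compound dilutions (maximum 25 μM), then stimulated with LPS 1 μg/mL for 18 h. Supernatant nitrite measured with Griess reagents, absorbance 550 nm. MG-132 positive control. Viability checked in parallel by MTT to exclude cytotoxic interference.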
(Nitrite, measured by Griess reagent, commonly stands in for NO production.)

Assay [10] has as its system HL-60. The assay is described as §2. In kind it is functional. In short, it runs like this: as §3
Assay [11] concerns SMMC-7721. Described as §4. It counts as functional. In short, it runs like this: as §3
Assay [12] deals with MCF7. The assay is described as follows: Cytotoxicity against human MCF7 cells assessed growth inhibition at 40 uM after 48 hrs by MTS assay relative to control. It counts as functional. In a few lines: as §3
Assay [13] has as its system SW480. The assay is described as follows: Cytotoxicity against human SW480 cells assessed growth inhibition at 40 uM after 48 hrs by MTS assay relative to control. In kind it is functional. In a few lines:
as §3

Molecules are shown by their SMILES. Active and inactive are the calls of the source. No cut-off for these calls is given here.

In the case of `C=C1C(=O)[C@]23C[C@@H]1CC[C@H]2C12CO[C@@H](O)[C@@H]1C(C)(C)[C@@H](O)C[C@@H]2OC3=O` (stereo partly specified), the IC50 – broadly, the midpoint of a concentration-inhibition curve – in assay [1] came to 9.2 µM; in assay [2], 9.8 µM; in assay [3], 13.3 µM; in assay [4], 15.7 µM; in [5] it was 5.5 µM; in [9], 3.53 µM. Also, the inhibition of growth at 40 µM in assay [6], in assay [7] and in assay [8] was over 50% throughout.

`C=C1C(=O)[C@]23C[C@@H]1CC[C@H]2C12[C@@H](OC)O[C@@H](O)[C@@H]1C(C)(C)CC[C@@H]2OC3=O` (stereo partly specified): the half-inhibitory concentration (IC50) in [1] stood at 3.5 µM; in assay [2], 4.7 µM; in assay [3], 1.2 µM; in assay [4], 3.9 µM; in assay [5], 3.9 µM; in assay [9], 1.36 µM. Moreover, the inhibition of growth at 40 µM in assay [6], in assay [7] and in assay [8] was over 50% in each case.

Consider `C=C1C(=O)[C@]23C[C@@H]1CC[C@H]2C12C(O)O[C@@H](OC)[C@@H]1C(C)(C)CC[C@@H]2OC3=O` (stereo partly specified), for which the IC50 in assay [1] came out at 3 µM; in [2], 4.2 µM; in [3], 3.9 µM; in [4], 2.4 µM; in assay [5], 3.2 µM; in assay [9], 1.47 µM. The inhibition of growth at 40 µM in [6], in assay [7] and in [8] was over 50% throughout.

Consider `C=C1C(=O)[C@]23C[C@@H]1CC[C@H]2C12[C@H](OC)O[C@@H](O)[C@@H]1C(C)(C)CC[C@@H]2OC3=O` (stereo partly specified), for which the half-maximal inhibitory concentration (IC50) in assay [1] was 3.2 µM; in [2], 5 µM; in assay [3] it was 3.4 µM; in assay [4] it was 3.2 µM; in assay [5], 4.6 µM; in assay [9] it was 1.56 µM. Besides, the inhibition of growth at 40 µM in assay [6], in assay [7] and in assay [8] was over 50% in each case.

Regarding `C=C1C(=O)[C@]23C[C@@H]1CC[C@H]2C12C(O)O[C@@H](O)[C@@H]1C(C)(C)CC[C@@H]2OC3=O` (stereo partly specified), the IC50 was 16.8 µM in [1]; 31.8 µM in assay [2]; 39 µM in assay [3]; over 40 µM in [4]; 14.8 µM in assay [5]; 7.42 µM in assay [9]. Further, the inhibition of growth at 40 µM in assay [6], in assay [7] and in [8] was over 50% in each case.

For `C=C1C(=O)[C@]23C[C@@H]1C[C@@H](O)[C@H]2C12CO[C@@H]4OC[C@](C)(CC[C@@H]1OC3=O)[C@@H]42` (stereo partly specified), the IC50 was 14.3 µM in assay [1]; 12.5 µM in assay [2]; 10.2 µM in [3]; 13.7 µM in assay [4]; over 40 µM in [5]; 3.51 µM in assay [9]. Also, the inhibition of growth at 40 µM in assay [6], in [7] and in [8] was over 50% throughout.

As to `C=C1C(=O)[C@]23C[C@@H]1CC[C@H]2[C@@]12CO[C@@H](O)[C@@H]1C(C)(C)CC[C@@H]2OC3=O`, the IC50 in assay [1] worked out at 2.1 µM; in assay [2], 3.3 µM; in assay [3] it was 2.1 µM; in assay [4], 3.4 µM; in assay [5] it was 1.7 µM; in [9] it was 0.74 µM. The inhibition of growth at 40 µM in assay [6], in [7] and in [8] was over 50% each time.

Consider `CO[C@H]1O[C@@H](O)[C@@H]2C(C)(C)CC[C@@H]3OC(=O)[C@@]45C[C@H](CC[C@H]4C132)[C@@H](C)C5=O` (stereo partly specified), for which the IC50 in assay [1], in assay [2], in [3], in assay [4] and in assay [5] was over 40 µM throughout. In addition, the “growth inhibition (GI)” value in assay [10], in assay [11], in assay [8], in assay [12] and in assay [13] was “inactive” in each case.

As for `C=C1[C@H]2CC[C@H]3C45C(O)O[C@@H](OC)[C@@H]4C(C)(C)CC[C@@H]5OC(=O)[C@]3(C2)[C@@H]1O` (stereo partly specified), the IC50 in assay [1], in [2], in assay [3], in assay [4] and in assay [5] was over 40 µM in each case. The “growth inhibition (GI)” value in assay [10], in [11], in assay [8], in assay [12] and in assay [13] was “inactive” in each case.

Regarding `C=C1C(=O)[C@@]23C[C@@H]1C[C@H]1O[C@@H]4OC[C@]5([C@H](CCC(C)(C)[C@@H]45)OC2=O)[C@H]13`, the IC50 in [1] was determined as 15.4 µM; in assay [2], 15.8 µM; in assay [3], 14 µM; in assay [4], 14 µM; in assay [5], 15.2 µM; in assay [9], 4.93 µM. Besides, the inhibition of growth at 40 µM in assay [6], in [7] and in assay [8] was over 50% each time.

Turning to `C=C1C(=O)[C@]23C[C@@H]1C[C@@H](O)[C@H]2[C@@]12CO[C@@H](O)[C@@H]1C(C)(C)CC[C@@H]2OC3=O`, the IC50 in assay [1] is 10.3 µM; in assay [2], 11.4 µM; in assay [3] it was 14.3 µM; in assay [4], 14 µM; in assay [5] it was 10.9 µM; in assay [9], 3.56 µM. The inhibition of growth at 40 µM in [6], in assay [7] and in assay [8] was over 50% each time.

`CC1(C)[C@@H]2C[C@@H]3OC(=O)[C@@]45C[C@H](CC[C@H]4[C@]34C(O[C@@H](O)[C@H]14)O2)[C@](C)(O)C5=O`: the IC50 in assay [1], in assay [2], in assay [3], in assay [4] and in assay [5] was over 40 µM in each case. Moreover, the “growth inhibition (GI)” value in assay [10], in [11], in [8], in [12] and in [13] was “inactive” in each case.

For the compound `C[C@H]1C(=O)[C@]23C[C@@H]1C[C@@H](O)[C@H]2C12CO[C@@H](O)[C@@H]1C(C)(C)CC[C@@H]2OC3=O` (stereo partly specified), the half-inhibitory concentration (IC50) in [1], in assay [2], in assay [3], in assay [4] and in assay [5] was over 40 µM each time. The “growth inhibition (GI)” value in [10], in assay [11], in assay [8], in assay [12] and in [13] was “inactive” each time.
